Test results published in publication PMC5460915 (Molecular pharmaceutics, 2015).

Tests used:
[1] = system: NTR1-expressing HT-29 tumor; assay: Immunohistochemistry and fluorescence microscopy of HT-29 tumor sections; assay type: in vivo, mice bearing human HT-29 xenograft
In short: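 Dye-conjugated test compound given i.v. to HT-29 xenograft mice, with or without a blocking dose of NT peptide. Tumors taken 4 h p.i., […], cut at 6 μm (cryostat, −25 °C) and fixed in ice-cold acetone for 15 min. Peroxidase quenched with 3% H2O2 in methanol, then blocked with 10% horse serum for 1 h at RT. Anti-CD31 with labelled secondary (1:200), DAPI 2 μg/mL for 20 min at 37 °C. Confocal imaging, 40× objective.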

[2] = molecular target: NTR1 (NTR1-positive HT-29 cells) (Homo sapiens, UniProt P30989); assay: In vitro competitive cell binding assay against 125I-NT; conditions: as supported by the similar IC50 values
[3] = system: NTR1-positive HT-29 tumor; assay: Ex vivo near-infrared fluorescence imaging of tumors and organs; assay type: in vivo, mice bearing human HT-29 xenograft
[4] = Biodistribution in nude mice bearing HT-29 tumor; assay type: in vivo, nude mice bearing HT-29 xenograft; conditions: for tissue uptake at 4 h: male, athymic nude BALB/c nu/nu, mouse, total radioactivity
In short: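 HT-29 cells (McCoy's 5A, 10% FBS, 37 °C, 5% CO2; trypsin-EDTA at 80% confluence) at 1 × 10^6 per 0.1 mL s.c. in the shoulder of 4–6-wk male BALB/c nu/nu mice, used at ≥3 mm tumor diameter. 3.7 MBq 64Cu-labelled test compound (HPLC-purified, in PBS) given. Mice killed under inhalation anesthesia 4 h p.i.; tissues weighed and gamma-counted. Group mean %ID/g ± SD.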

[5] = system: NTR1-positive HT-29 tumor; assay: In vivo near-infrared fluorescence imaging; design: species or system mice bearing human HT-29 xenograft; conditions: 1.5 nmol i.v., 1 and 4 h p.i., Cy5.5 filter set
[6] = system: NTR1-positive HT-29 tumor; assay: Small animal PET imaging in HT-29 xenograft mice; assay type: in vivo, human HT-29 xenograft in male athymic mice (BALB/c nu/nu)
In short: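 Xenografts were HT-29 cells, 1 × 10^6 per 0.1 mL s.c. in the shoulder, tumors ≥3 mm. Radioligand labelled with 64CuCl2 in NH4OAc pH 5.5 at 37 °C for 60 min, HPLC-purified, in PBS (about 10.2 GBq/μmol). About 3.7 MBq via tail vein, n = 3/group; blocking group co-given 100 μg unlabelled NT. PET at 1 and 4 h p.i. ROI counts/g/min (1 g/mL density assumed) divided by injected dose gave %ID/g.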

[7] = In vitro stability in PBS; assay type: physicochemical; conditions: PBS (1×), 37 MBq/mL, radio-HPLC
In short: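 64Cu-labelled test compound HPLC-purified, solvent evaporated and taken up in 1× PBS at 37 MBq/mL. Radiochemical purity by radio-HPLC at 30 min, 2 h and 6 h of incubation.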

Chain of NTR1 (NTR1-positive HT-29 cells) (P30989 whole entry): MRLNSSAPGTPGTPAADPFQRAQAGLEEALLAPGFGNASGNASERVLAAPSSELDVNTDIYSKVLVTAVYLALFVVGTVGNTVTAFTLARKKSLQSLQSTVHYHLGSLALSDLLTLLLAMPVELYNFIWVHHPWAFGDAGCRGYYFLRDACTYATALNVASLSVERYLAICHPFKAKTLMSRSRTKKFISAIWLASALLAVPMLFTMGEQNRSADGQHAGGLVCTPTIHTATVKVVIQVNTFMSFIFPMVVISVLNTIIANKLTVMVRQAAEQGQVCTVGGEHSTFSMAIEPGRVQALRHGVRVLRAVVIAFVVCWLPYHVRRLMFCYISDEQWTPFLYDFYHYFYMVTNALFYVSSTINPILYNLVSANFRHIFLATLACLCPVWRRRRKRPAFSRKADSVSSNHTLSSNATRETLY

| Compound | fluorescent signal in tumors of blocking animals (in words) ([1]; 4 h p.i., with blocking dose of NT peptide vs without) | specific binding in HT-29 tumor (in words) ([1]; FL microscope, coinjected Cys-NT peptide) | binding affinity compared between DOTA-NT-Cy5.5 and NT (in words) [2] | tumor uptake relative to liver, optical imaging (in words) ([3]; HT-29 tumor vs liver, optical imaging) | tumor to muscle contrast (in words) ([3]; PET and ex vivo fluorescence, 4 h p.i.) | organs with high probe uptake (in words) ([3]; ex vivo fluorescence, 1.5 nmol i.v., 4 h p.i.) | tumor-to-muscle ratio ([4]; 4 h p.i., based on biodistribution, HT-29 xenograft, mean ± SD) | tumor uptake relative to liver, PET and biodistribution (in words) ([4]; HT-29 tumor vs liver, PET imaging and biodistribution) | muscle, lung, and heart uptake (in words) ([4]; biodistribution, 4 h p.i., 3.7 MBq) | tissue uptake at 4 h ([4]; kidney, 3.7 MBq) [%ID/g] | tissue uptake at 4 h ([4]; liver, 3.7 MBq) [%ID/g] | tumor fluorescence signal in vivo (in words) [5] | tumor uptake ([6]; PET ROI, HT-29 xenograft, 1 h p.i., ~3.7 MBq tail vein, n = 3/group, mean ± SD) [%ID/g] | inhibition of tumor uptake by nonradioactive Cys-NT (in words) ([6]; blocking experiment, P < 0.05, all time points (Figures 3 and 5: PET and fluorescence)) | uptake in normal organs, blocked vs unblocked (in words) ([6]; liver, kidneys, muscle, with vs without 100 μg unlabeled NT) | radiochemical purity ([7]; 30 min after incubation) | radiochemical purity ([7]; 2 h after incubation) [%] | radiochemical purity ([7]; 6 h after incubation) [%] |
| --- | --- | --- | --- | --- | --- | --- | --- | --- | --- | --- | --- | --- | --- | --- | --- | --- | --- | --- |
| CC[C@H](C)[C@H](NC(=O)[C@H](Cc1ccc(O)cc1)NC(=O)[C@@H]1CCCN1C(=O)[C@H](CCCNC(=N)N)NC(=O)[C@H](CCCNC(=N)N)NC(=O)[C@@H]1CCCN1C(=O)[C@H](CCCCN)NC(=O)[C@H](CSC1CC(=O)N(CCNC(=O)CCCCC[N+]2=C(C=CC=CC=C3N(CC)c4ccc5c(S(=O)(=O)O)cc(S(=O)(=O)[O-])cc5c4C3(C)C)C(C)(C)c3c2ccc2c(S(=O)(=O)O)cc(S(=O)(=O)O)cc32)C1=O)NC(=O)CN1CCN(CC(=O)O)CCN(CC(=O)O)CCN(CC(=O)O)CC1)C(=O)N[C@@H](CC(C)C)C(=O)O (stereo partly drawn) [DOTA-NT-Cy5.5] | very weak fluorescent signals | tumor localization was clearly inhibited by coinjected Cys-NT peptide | not significantly different |  |  |  |  |  |  |  |  |  |  |  |  |  |  |  |
| CC[C@H](C)[C@H](NC(=O)[C@H](Cc1ccc(O)cc1)NC(=O)[C@@H]1CCCN1C(=O)[C@H](CCCNC(=N)N)NC(=O)[C@H](CCCNC(=N)N)NC(=O)[C@@H]1CCCN1C(=O)[C@H](CCCCN)NC(=O)[C@H](CSC1CC(=O)N(CCNC(=O)CCCCC[N+]2=C(C=CC=CC=C3N(CC)c4ccc5c(S(=O)(=O)O)cc(S(=O)(=O)[O-])cc5c4C3(C)C)C(C)(C)c3c2ccc2c(S(=O)(=O)O)cc(S(=O)(=O)O)cc32)C1=O)NC(=O)CN1CCN(CC(=O)O)CCN(CC(=O)O)CCN(CC(=O)O)CC1)C(=O)N[C@@H](CC(C)C)C(=O)O (stereo partly drawn) [^64Cu-DOTA-NT-Cy5.5, metal not drawn] |  |  |  | higher tumor uptake than liver | both PET and fluorescence gave good tumor to muscle contrast | The tumor, liver, and kidneys are three motifs that showed high probe uptake | 17.44 ± 3.25 | HT-29 tumor has lower uptake than liver | The muscle, lung, and heart had relatively low uptake | 14.2 ± 1.33 | 4.63 ± 0.74 | the HT-29 tumor lit up at all the time points examined | 1.91 ± 0.22 | nonradioactive Cys-NT peptide significantly (P < 0.05) inhibited the tumor uptake | no significant difference in most of the normal organs | greater than 98.9% | > 96.9 | > 90.8 |
